# Experimental data from ChEMBL document CHEMBL1128434, “Gonadotropin-releasing hormone antagonists: novel members of the azaline B family” (1995).
# Calls of active or inactive are those of the source. The rule behind the calls is not given here.
# Assays:
# [1] = species: Rattus norvegicus; experiment: Effect in the anti ovulatory assay (AOA) in rats expressed as no. of rats ovulating/No of rats treated at 100 mg; 0/4; assay type: functional
# [2] = species: Rattus norvegicus; experiment: Effect in the anti ovulatory assay (AOA) in rats expressed as no. of rats ovulating/No of rats treated at 10 mg; 2/2; assay type: functional
# [3] = species: Rattus norvegicus; experiment: Effect in the anti ovulatory assay (AOA) in rats expressed as no. of rats ovulating/No of rats treated at 50 mg; 4/8; assay type: functional
# [4] = species: Rattus norvegicus; experiment: Effect in the anti ovulatory assay (AOA) in rats expressed as no. of rats ovulating/No of rats treated at 1.0 mg; 2/8; assay type: functional
# [5] = target: T1, Gonadotropin-releasing hormone receptor (Rattus norvegicus) (UniProt P30969); experiment: In vitro potency to inhibit GnRH-mediated LH secretion by cultured pituitary cells relative to [Ac-delta-Pro1,DFpa2,DTrp36]GnRH.; assay type: functional, cell-based; details: Pituitary gland cell
# T1 sequence (whole entry): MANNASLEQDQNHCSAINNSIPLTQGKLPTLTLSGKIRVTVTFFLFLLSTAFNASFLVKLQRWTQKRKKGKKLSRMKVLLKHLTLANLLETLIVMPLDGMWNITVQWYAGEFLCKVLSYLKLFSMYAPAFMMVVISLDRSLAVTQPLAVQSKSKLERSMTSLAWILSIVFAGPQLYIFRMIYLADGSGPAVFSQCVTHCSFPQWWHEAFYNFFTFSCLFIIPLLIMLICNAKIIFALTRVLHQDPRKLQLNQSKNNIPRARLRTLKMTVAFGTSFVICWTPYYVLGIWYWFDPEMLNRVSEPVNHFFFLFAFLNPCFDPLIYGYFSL
# Outline: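 Dispersed rat pituitary cells in culture; antagonist inhibition of GnRH-stimulated LH secretion. Potency expressed relative to standard antagonist [Ac-Δ3Pro1,D4FPhe2,DTrp3,6]GnRH taken as 1.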
# [6] = target: T1, Gonadotropin-releasing hormone receptor (Rattus norvegicus); experiment: Duration of action, measured using castrated male rat assay to inhibit luteinizing hormone release.; fully active at 24 hr but not at 48 hr; assay type: functional
# [7] = species: Rattus norvegicus; experiment: Effect in the anti ovulatory assay (AOA) in rats expressed as no. of rats ovulating/No of rats treated at 0.5 mg; 4/4; assay type: functional
# [8] = species: Rattus norvegicus; experiment: Effect in the anti ovulatory assay (AOA) in rats expressed as no. of rats ovulating/No of rats treated at 1.0 mg; 11/15; assay type: functional
# [9] = species: Rattus norvegicus; experiment: Effect in the anti ovulatory assay (AOA) in rats expressed as no. of rats ovulating/No of rats treated at 1.0 mg; 2/9; assay type: functional
# [10] = species: Rattus norvegicus; experiment: Effect in the anti ovulatory assay (AOA) in rats expressed as no. of rats ovulating/No of rats treated at 1.0 mg; 1/8; assay type: functional
# [11] = target: T1, Gonadotropin-releasing hormone receptor (Rattus norvegicus); experiment: Effect in the anti ovulatory assay (AOA) in rats expressed as no. of rats ovulating/No of rats treated at 2.5 mg; 0/8; assay type: functional
# [12] = species: Rattus norvegicus; experiment: Effect in the anti ovulatory assay (AOA) in rats expressed as no. of rats ovulating/No of rats treated at 1.0 mg; 6/6; assay type: functional
# [13] = species: Rattus norvegicus; experiment: Effect in the anti ovulatory assay (AOA) in rats expressed as no. of rats ovulating/No of rats treated at 1.0 mg; 9/12; assay type: functional
# [14] = species: Rattus norvegicus; experiment: Effect in the anti ovulatory assay (AOA) in rats expressed as no. of rats ovulating/No of rats treated at 1.0 mg; 3/7; assay type: functional
# [15] = species: Rattus norvegicus; experiment: Effect in the anti ovulatory assay (AOA) in rats expressed as no. of rats ovulating/No of rats treated at 0.5 mg; 3/3; assay type: functional
# [16] = species: Rattus norvegicus; experiment: Effect in the anti ovulatory assay (AOA) in rats expressed as no. of rats ovulating/No of rats treated at 1.0 mg; 4/15; assay type: functional
# [17] = species: Rattus norvegicus; experiment: Effect in the anti ovulatory assay (AOA) in rats expressed as no. of rats ovulating/No of rats treated at 2.5 mg; 0/2; assay type: functional
# [18] = species: Rattus norvegicus; experiment: Effect in the anti ovulatory assay (AOA) in rats expressed as no. of rats ovulating/No of rats treated at 0.5 mg; 8/8; assay type: functional
# [19] = species: Rattus norvegicus; experiment: Effect in the anti ovulatory assay (AOA) in rats expressed as no. of rats ovulating/No of rats treated at 2.5 mg; 3/3; assay type: functional
# [20] = species: Rattus norvegicus; experiment: Duration of action measured using castrated male rat assay to inhibit luteinizing hormone release.; In active at 24 hr; assay type: functional, organism-based
# [21] = species: Rattus norvegicus; experiment: Effect in the anti ovulatory assay (AOA) in rats expressed as no. of rats ovulating/No of rats treated at 1.0 mg; 5/8; assay type: functional
# [22] = species: Rattus norvegicus; experiment: Duration of action measured using castrated male rat assay to inhibit luteinizing hormone release.; fully active at 48 hr but not at 72 hr; assay type: functional
# [23] = species: Rattus norvegicus; experiment: Effect in the anti ovulatory assay (AOA) in rats expressed as no. of rats ovulating/No of rats treated at 0.5 mg; 3/4; assay type: functional
# [24] = species: Rattus norvegicus; experiment: Effect in the anti ovulatory assay (AOA) in rats expressed as no. of rats ovulating/No of rats treated at 250 mg; 4/4; assay type: functional
# [25] = species: Rattus norvegicus; experiment: Effect in the anti ovulatory assay (AOA) in rats expressed as no. of rats ovulating/No of rats treated at 2.5 mg; 2/8; assay type: functional
# [26] = species: Rattus norvegicus; experiment: Effect in the anti ovulatory assay (AOA) in rats expressed as no. of rats ovulating/No of rats treated at 1.0 mg; 4/6; assay type: functional
smiles,measurement,setting,value
CC(=O)N[C@H](Cc1ccc2ccccc2c1)C(=O)N[C@H](Cc1ccc(Cl)cc1)C(=O)N[C@H](Cc1cccnc1)C(=O)N[C@@H](CO)C(=O)N(C)[C@@H](Cc1ccc(Nc2n[nH]c(N)n2)cc1)C(=O)N[C@H](Cc1ccc(Nc2n[nH]c(N)n2)cc1)C(=O)N[C@@H](CC(C)C)C(=O)N[C@@H](Cc1ccc(NC(C)C)cc1)C(=O)N1CCC[C@H]1C(=O)N[C@H](C)N,No. of rats ovulated,[1],0
same,No. of rats ovulated,[2],2
same,No. of rats ovulated,[3],4
CC(=O)N[C@H](Cc1ccc2ccccc2c1)C(=O)N[C@H](Cc1ccc(Cl)cc1)C(=O)N[C@H](Cc1cccnc1)C(=O)N[C@@H](CO)C(=O)N[C@@H](Cc1ccc(NC(=O)[C@H](C)Nc2n[nH]c(N)n2)cc1)C(=O)N[C@H](Cc1ccc(NC(=O)[C@@H](C)Nc2n[nH]c(N)n2)cc1)C(=O)N[C@@H](CC(C)C)C(=O)N[C@@H](CCCCNC(C)C)C(=O)N1CCC[C@H]1C(=O)N[C@H](C)N,No. of rats ovulated,[4],2
same,Relative potency,[5],0.36
same,Duration of action,[6],24 h
CC(=O)N[C@H](Cc1ccc2ccccc2c1)C(=O)N[C@H](Cc1ccc(Cl)cc1)C(=O)N[C@H](Cc1cccnc1)C(=O)N[C@@H](CO)C(=O)N[C@@H](Cc1ccc(NC(=O)c2n[nH]c(N)n2)cc1)C(=O)N[C@H](Cc1ccc(NC(=O)c2n[nH]c(N)n2)cc1)C(=O)N[C@@H](CC(C)C)C(=O)N[C@@H](CCCCNC(C)C)C(=O)N1CCC[C@H]1C(=O)N[C@H](C)N,No. of rats ovulated,[7],4
same,Relative potency,[5],0.65
same,No. of rats ovulated,[8],11
CC(=O)N[C@H](Cc1ccc2ccccc2c1)C(=O)N[C@H](Cc1ccc(Cl)cc1)C(=O)N[C@H](Cc1cccnc1)C(=O)N[C@@H](CO)C(=O)N(C)[C@@H](Cc1ccc(Nc2n[nH]c(N)n2)cc1)C(=O)N[C@H](Cc1ccc(Nc2n[nH]c(N)n2)cc1)C(=O)N[C@@H](CC(C)C)C(=O)N[C@@H](CCCCNC(C)C)C(=O)N1CCC[C@H]1C(=O)N[C@H](C)N,No. of rats ovulated,[9],2
same,Relative potency,[5],1.9
same,Duration of action,[6],24 h
CC(=O)N[C@H](Cc1ccc2ccccc2c1)C(=O)N[C@H](Cc1ccc(Cl)cc1)C(=O)N[C@H](Cc1cccnc1)C(=O)N[C@@H](CO)C(=O)N[C@@H](Cc1ccc(NC(=O)[C@@H](C)Nc2n[nH]c(N)n2)cc1)C(=O)N[C@H](Cc1ccc(NC(=O)[C@H](C)Nc2n[nH]c(N)n2)cc1)C(=O)N[C@@H](CC(C)C)C(=O)N[C@@H](CCCCNC(C)C)C(=O)N1CCC[C@H]1C(=O)N[C@H](C)N,No. of rats ovulated,[10],1
same,No. of rats ovulated,[7],4
same,Relative potency,[5],0.4
CCCC(=O)Nc1ccc(C[C@H](NC(=O)[C@H](CO)NC(=O)[C@@H](Cc2cccnc2)NC(=O)[C@@H](Cc2ccc(Cl)cc2)NC(=O)[C@@H](Cc2ccc3ccccc3c2)NC(C)=O)C(=O)N[C@H](Cc2ccc(NC(=O)CCC)cc2)C(=O)N[C@@H](CC(C)C)C(=O)N[C@@H](CCCCNC(C)C)C(=O)N2CCC[C@H]2C(=O)N[C@H](C)N)cc1,No. of rats ovulated,[11],0
same,No. of rats ovulated,[12],6
CC(=O)N[C@H](Cc1ccc2ccccc2n1)C(=O)N[C@H](Cc1ccc(Cl)cc1)C(=O)N[C@H](Cc1cccnc1)C(=O)N[C@@H](CO)C(=O)N[C@@H](Cc1ccc(Nc2n[nH]c(N)n2)cc1)C(=O)N[C@H](Cc1ccc(Nc2n[nH]c(N)n2)cc1)C(=O)N[C@@H](CC(C)C)C(=O)N[C@@H](CCCCNC(C)C)C(=O)N1CCC[C@H]1C(=O)N[C@H](C)N,No. of rats ovulated,[13],9
CC(=O)Nc1ccc(C[C@@H](NC(=O)[C@H](Cc2ccc(O)cc2)NC(=O)[C@H](CO)NC(=O)[C@@H](Cc2cccnc2)NC(=O)[C@@H](Cc2ccc(Cl)cc2)NC(=O)[C@@H](Cc2ccc3ccccc3c2)NC(C)=O)C(=O)N[C@@H](CC(C)C)C(=O)N[C@@H](CCCCNC(C)C)C(=O)N2CCC[C@H]2C(=O)N[C@H](C)N)cc1,Relative potency,[5],2.8
same,No. of rats ovulated,[14],3
same,No. of rats ovulated,[15],3
CC(=O)N[C@@H](Cc1c[nH]cn1)C(=O)Nc1ccc(C[C@H](NC(=O)[C@H](CO)NC(=O)[C@@H](Cc2cccnc2)NC(=O)[C@@H](Cc2ccc(Cl)cc2)NC(=O)[C@@H](Cc2ccc3ccccc3c2)NC(C)=O)C(=O)N[C@H](Cc2ccc(NC(=O)[C@@H](Cc3c[nH]cn3)NC(C)=O)cc2)C(=O)N[C@@H](CC(C)C)C(=O)N[C@@H](CCCCNC(C)C)C(=O)N2CCC[C@H]2C(=O)N[C@H](C)N)cc1,No. of rats ovulated,[16],4
same,Relative potency,[5],0.47
same,Duration of action,[6],24 h
same,No. of rats ovulated,[17],0
same,No. of rats ovulated,[18],8
CC(=O)NCCCC[C@H](NC(=O)[C@H](CO)NC(=O)[C@@H](Cc1cccnc1)NC(=O)[C@@H](Cc1ccc(Cl)cc1)NC(=O)[C@@H](Cc1ccc2ccccc2c1)NC(C)=O)C(=O)N[C@H](CCCCNC(C)=O)C(=O)N[C@@H](CC(C)C)C(=O)N[C@@H](CCCCNC(C)C)C(=O)N1CCC[C@H]1C(=O)N[C@H](C)N,Relative potency,[5],0.36
same,No. of rats ovulated,[19],3
same,Duration of action,[20],inactive
CC(=O)N[C@H](Cc1ccc2ccccc2c1)C(=O)N[C@H](Cc1ccc(Cl)cc1)C(=O)N[C@H](Cc1cccnc1)C(=O)N[C@@H](CO)C(=O)N[C@@H](Cc1ccc(NC(=O)CNc2n[nH]c(N)n2)cc1)C(=O)N[C@H](Cc1ccc(NC(=O)CNc2n[nH]c(N)n2)cc1)C(=O)N[C@@H](CC(C)C)C(=O)N[C@@H](CCCCNC(C)C)C(=O)N1CCC[C@H]1C(=O)N[C@H](C)N,No. of rats ovulated,[21],5
same,Relative potency,[5],1.1
same,Duration of action,[22],48 h
same,No. of rats ovulated,[23],3
CC(=O)N[C@H](Cc1ccc2ccccc2c1)C(=O)N[C@H](Cc1ccc(Cl)cc1)C(=O)N[C@H](Cc1cccnc1)C(=O)N[C@@H](CO)C(=O)N[C@@H](Cc1ccc(NC(=O)Nc2cccc(Cl)c2)cc1)C(=O)N[C@H](Cc1ccc(NC(=O)Nc2cccc(Cl)c2)cc1)C(=O)N[C@@H](CC(C)C)C(=O)N[C@@H](CCCCNC(C)C)C(=O)N1CCC[C@H]1C(=O)N[C@H](C)N,No. of rats ovulated,[24],4
CC(=O)N[C@@H](CC(N)=O)C(=O)Nc1ccc(C[C@H](NC(=O)[C@H](CO)NC(=O)[C@@H](Cc2cccnc2)NC(=O)[C@@H](Cc2ccc(Cl)cc2)NC(=O)[C@@H](Cc2ccc3ccccc3c2)NC(C)=O)C(=O)N[C@H](Cc2ccc(NC(=O)[C@@H](CC(N)=O)NC(C)=O)cc2)C(=O)N[C@@H](CC(C)C)C(=O)N[C@@H](CCCCNC(C)C)C(=O)N2CCC[C@H]2C(=O)N[C@H](C)N)cc1,No. of rats ovulated,[25],2
same,No. of rats ovulated,[26],4
CC(=O)NCC(=O)Nc1ccc(C[C@H](NC(=O)[C@H](CO)NC(=O)[C@@H](Cc2cccnc2)NC(=O)[C@@H](Cc2ccc(Cl)cc2)NC(=O)[C@@H](Cc2ccc3ccccc3c2)NC(C)=O)C(=O)N[C@H](Cc2ccc(NC(=O)CNC(C)=O)cc2)C(=O)N[C@@H](CC(C)C)C(=O)N[C@@H](CCCCNC(C)C)C(=O)N2CCC[C@H]2C(=O)N[C@H](C)N)cc1,No. of rats ovulated,[21],5
same,Relative potency,[5],0.85
same,Duration of action,[6],24 h
same,No. of rats ovulated,[23],3
